This is an account of results in publication PMC3777270 (Biomaterials, 2010).

In this assay the test system is S. aureus strain MZ100. As to the kind of experiment: In vitro S. aureus biofilm formation on coated Ti slides. The settings on record: 5 h exposure to S. aureus, 0.1% crystal violet; for macroscopic appearance of crystal violet stained wells: digital photographs; for cell attachment in phase-contrast micrographs: 630×. In kind it is cell-based, Staphylococcus aureus. Put shortly:
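Wells were formed on 20 nm Ti-coated glass slides with adhesive silicone isolators. PEGylated mono-, di- or tetravalent Ti-binding peptide coatings (500 μL) were applied in triplicate, held 2 h at RT and washed twice with PBS; uncoated Ti was included. Overnight TSB culture was diluted to ~5 × 10^7 CFU/mL in TSB + 0.2% glucose, then 5 h at 37 °C in a humidified chamber.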

Take “(SKHKGGKHKGGKHKG)2K)2KSSGK(Biotin) –GGC–PEG [TBP4–PEG]”: the “macroscopic appearance of crystal violet stained wells” value (“macroscopic appearance” for short) is “remained largely clear with small, disperse patches of staining” and the “cell attachment in phase-contrast micrographs” value (shortened to “cell attachment”) is reported as “significantly fewer adhered bacteria”.
As for “(SKHKGGKHKGGKHKG)2KSSGK(Biotin) –GGC–PEG [TBP2–PEG]”, the “macroscopic appearance” value is given as “thick, dense biofilm” and the “cell attachment” value is “slight decrease in cell density”.
On to “SKHKGGKHKGGKHKGSSGK(Biotin) –GGC–PEG [TBP1–PEG]”, for which the “macroscopic appearance” value is recorded as “thick, dense biofilm” and the “cell attachment” value is listed as “substantial cell attachment”.
